# Compound activity as filed in PubChem BioAssay.
# HTR1E agonist: activates the human 5-HT1E serotonin receptor | P28566 | CHO 5-HT1E Ga15 NFAT-bla reporter, FRET; 0% DMSO wells, 100% control agonist wells | activation, % at 6 µM | actives 0.69% (n = 65,000);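 active = activation above a set limit, the screen-wide mean activation plus 3 SD, cut at about 8.5% in these data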;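 note: 100% = positive control agonist at 1 µM giving full maximal response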
# S1P1 ag-PAM: S1P1 (human) agonism or agonism potentiation; S1P1 CRE-bla cells, forskolin, beta-lactamase FRET, potentiator mode; S1P1 agonist co-added at EC20, 2 nM; 100% = saturating reference agonist, 0% = basal; AID 449; activation, % at 9.5 µM; P21453; actives 0.57% (n = 56,000);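 active = activation above a cutoff set at the mean activation of all tested compounds plus 3 SD, cut at about 54% in these data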;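 note: forskolin at 4 µM as EC80 and the EC20 agonist is SEW2871; 100% = SEW2871 at its EC100 plus forskolin at EC80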
# Target sequence (P21453 whole entry, looked up): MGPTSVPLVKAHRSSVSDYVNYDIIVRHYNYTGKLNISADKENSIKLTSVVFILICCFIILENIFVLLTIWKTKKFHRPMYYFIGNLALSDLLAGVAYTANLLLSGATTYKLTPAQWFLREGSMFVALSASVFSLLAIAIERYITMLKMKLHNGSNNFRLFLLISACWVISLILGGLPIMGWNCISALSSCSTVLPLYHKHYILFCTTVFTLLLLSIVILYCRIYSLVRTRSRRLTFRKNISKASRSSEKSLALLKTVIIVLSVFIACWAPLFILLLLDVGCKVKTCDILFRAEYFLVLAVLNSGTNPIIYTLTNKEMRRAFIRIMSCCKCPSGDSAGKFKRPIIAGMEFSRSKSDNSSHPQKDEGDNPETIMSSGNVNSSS
# 5-HT1A blocker: antagonists of human 5-HT1a serotonin receptor; CHO 5-HT1a Ga15 NFAT-bla reporter, antagonist mode; actives 0.68% (n = 62,000); inhibition, % at 10 µM; P08908;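 active = inhibition above the mean of all tested compounds plus 3 SD, cut at about 43% in these data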;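 note: receptor stimulated by 5-CT agonist at 100 nM near EC80; beta-lactamase reporter measured by ratiometric fluorescence of a cleavable substrate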
# 5HT1E antag: antagonists of human 5-HT1E serotonin receptor | P28566 | actives 0.99% (n = 65,000) | inhibition, % at 6 µM | CHO 5-HT1E Ga15 NFAT-bla reporter, FRET, antagonist;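 active = inhibition above a set limit, the mean inhibition across every tested compound plus 3 SD, cut at about 29% in these data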;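 note: signal is the 460 over 535 nm emission ratio of beta-lactamase substrate; 0% = agonist plus DMSO wells and 100% = wells without agonist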
# 5HT1a ag: agonists of human 5-HT1a serotonin receptor. CHO 5-HT1a Ga15 NFAT-bla reporter, FRET ratio; 0% basal, 100% maximal reference agonist. activation, % at 10 µM. actives 0.56% (n = 65,000). AID 567;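 active = activation above the screen-wide mean activation plus 3 SD, cut at about 19% in these data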;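 note: 0% = DMSO wells and 100% = 5-CT at EC100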
# S1P3 ag: activates the human S1P3 receptor. S1P3 NFAT-BLA reporter cells, agonism, FRET ratio; relative to 1 µM S1P, basal subtracted. activation, % at 4.5 µM. AID 373. Q99500. actives 0.1% (n = 60,000);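 active = activation above the screen-wide mean plus 3 SD, cut at about 4.5% in these data, passing the limit was not always enough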
#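 Assay system: stable CHO line with human S1P3, Gα16, NFAT-BLA reporter; Detection: FRET β-lactamase substrate fluorescence, excitation 405 nm, 460/535 nm emission ratio, background-subtracted; Read-out: percent activation versus median 1 µM S1P response, basal-subtracted, per plate; Incubation: cells plated overnight, compound 4 h 37 °C, substrate 2 h RT.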
# * marks the source's active call; other numbers are inactive results; x = no result shown. A selection: hits, their analogues and other compounds. The true share with any hit is near 2.9%.
SMILES,HTR1E agonist,S1P1 ag-PAM,5-HT1A blocker,5HT1E antag,5HT1a ag,S1P3 ag
CC(=O)Nc1ccc(SCC(=O)c2cc(C)n(Cc3cccs3)c2C)cc1,-0.7,12.6,1.9,11.0,-2.3,0.1
Brc1ccc(CSc2nnc(-c3ccccn3)n2Cc2ccco2)cc1,-0.8,x,65.4*,27.2,-1.2,x
CCOC(=O)c1ccccc1NC(=O)Cn1c(-c2nonc2N)nc2ccccc21,-1.6,-19.0,79.7*,74.4*,-2.1,-2.2
O=C(NCc1ccco1)C(c1cccs1)N(C(=O)Cc1cccs1)c1ccccc1 (stereo not given),-1.7,3.4,51.9*,14.6,-1.9,-1.5
COc1ccc(N=c2oc3c(OC)cccc3cc2C(=O)NCc2ccco2)c(OC)c1,-0.2,-9.3,-0.4,-3.0,0.2,-0.7
Cc1nnc(SCC(=O)Nc2nc3c(s2)CC(C)CC3)s1 (stereo not given),0.0,25.9,-2.8,4.5,-1.2,0.0
COc1ccc(OC)c(NC(=O)CCN2CCN(c3ccccc3)CC2)c1,0.3,-16.4,5.2,2.4,-0.2,-0.6
Cc1cc(NC(=O)C2CCC2)n(-c2ccccn2)n1,1.5,x,2.3,36.1*,2.4,x
COc1ccc(Cn2nnnc2C(c2ccc(N(C)C)cc2)N2CCC(C)CC2)cc1 (stereo not given),1.4,-1.5,43.5*,9.9,2.6,-0.9
COc1cc(Cn2c(-c3nonc3N)nc3ccccc32)ccc1C,-1.2,31.0,64.3*,52.2*,-5.5,-1.5
Cc1cccc(N2CCN(C(=O)c3ccc(CS(=O)(=O)c4ccccc4C)o3)CC2C)c1 (stereo not given),0.3,6.4,45.6*,39.5*,1.1,-1.8
Cc1ccc(C2c3c(oc4ccccc4c3=O)C(=O)N2c2nnc(C(C)C)s2)o1 (stereo not given),2.1,-13.1,0.7,32.0*,-1.4,-1.0
Cn1c(=O)n(CCN2CCOCC2)c(=O)c2c1nc1n2CCN1c1ccccc1,0.8,3.7,9.2,4.4,-1.5,-1.0
CC(C)Oc1cc(O)c2c(=O)c(-c3ccc(O)cc3)coc2c1,1.1,106.9*,10.8,3.8,-1.2,-0.6
COc1ccccc1N1CCN(CCCC(=O)c2ccc(F)cc2)CC1,3.0,-10.4,92.6*,11.2,4.4,-1.7
COc1ccccc1S(=O)(=O)Cc1ccc(C(=O)NCCN2CCCCCC2)o1,0.7,9.1,-4.2,7.5,1.8,-1.0
CCN(C(=O)C1CCCCC1)c1nnc(-c2cccnc2)s1,0.3,99.0*,3.1,2.7,1.5,-0.3
CC1=CC(C)(C)Nc2ccc(OC(=O)c3cccnc3)cc21,4.2,64.5*,25.8,30.4*,16.8,0.3
CN(C)/C=C1\C(=O)c2ccc(N(C)C)nc2CC1c1ccccc1 (stereo not given),25.0*,-303.5,-122.0,-21.6,99.3*,10.4
CCC(C)(C(=O)NC1CCCCC1)N(Cc1ccco1)C(=O)c1ccc2c(c1)OCO2 (stereo not given),-0.6,2.6,44.3*,-5.5,-1.3,-1.2
CCOc1ccc(C(C)=O)cc1N1C(=O)C2C3C=CC(C3)C2C1=O (stereo not given),-0.4,-7.7,1.0,7.9,-4.3,-0.3
COc1cc2c(cc1OC)C(COc1ccc(F)cc1)N(C(=O)c1ccco1)CC2 (stereo not given),0.5,x,30.4,17.8,1.2,x
Cc1cccc(N2CCN(CC(=O)NCC3CCCCC3)CC2)c1C,1.1,2.4,15.9,-14.0,41.0*,-0.2
FC(F)(F)c1cc(-c2cccs2)nc(N2CCOCC2)n1,-0.7,-3.3,12.6,11.1,0.0,-1.0
Cc1ccc(C(=O)CC2(O)C(=O)N(Cc3ccccc3Cl)c3ccccc32)o1 (stereo not given),15.7*,10.1,-2.5,7.6,0.3,-0.8
SMILES,HTR1E agonist,S1P1 ag-PAM,5-HT1A blocker,5HT1E antag,5HT1a ag,S1P3 ag
COc1ccccc1N1CCN(CC(=O)Nc2cc(F)ccc2C)CC1,-0.7,x,43.3*,-9.5,0.1,x
CC(=O)Nc1nc(C)nc(-c2ccccc2)c1C(C)=O,0.4,-27.4,-3.2,15.1,-2.5,-0.4
Cc1onc(-c2ccccc2)c1C(=O)N1CCCSC1=Nc1ccccc1,-1.1,-39.6,16.8,-13.6,-4.3,-0.5
CCN(Cc1ccccc1)C(c1cccc(C#N)c1)c1nnnn1C(C)(C)C (stereo not given),-1.0,14.6,44.2*,7.4,0.7,-0.9
Cc1ccc(NC(=O)CCNS(=O)(=O)c2ccc3c(c2)oc(=O)n3C)cc1,32.1*,-3.9,-11.4,-7.8,-0.6,-0.3
Cc1cc(C)n(-c2nc3c(c(=O)n(C)c(=O)n3C)n2Cc2cccc(Br)c2)n1,0.7,3.0,6.3,-2.6,-1.4,-1.6
CCCCn1c(=N)n(CC(O)COc2ccccc2)c2ccccc21 (stereo not given),-1.4,0.9,54.4*,16.8,-4.4,-0.9
CCCCNC1C(CC)C(CCC)C(C#N)(C#N)C1(C#N)C#N (stereo not given),-2.0,34.6,63.0*,37.5*,-5.5,-0.9
Cn1cccc1Cc1nnc(SCC(=O)N2CCOCC2)n1CCc1ccccc1,0.8,-3.9,8.6,-7.0,472.8*,-0.3
CCCCCCc1cc2cc(C(=O)NC)c(=N)oc2cc1O,1.6,5.1,x,2.5,32.7*,-2.0
O=C(COC(=O)C1c2ccccc2Oc2ccccc21)NC1CCS(=O)(=O)C1 (stereo not given),0.2,12.8,3.4,-1.0,-4.8,-0.8
COc1ccc(OC)c(NC(=O)C2C3CCC(C3=C(C)C)C2C(=O)O)c1 (stereo not given),-2.5,-6.6,19.7,19.3,0.1,-1.5
O=C(N1CCN(c2ccccn2)CC1)N1c2ccccc2Sc2ccccc21,-0.5,8.0,47.9*,37.4*,-0.2,-1.1
CC(C)CCN1C(=O)c2ccc(C(=O)NCC3CCCO3)cc2C1=O (stereo not given),-1.0,-13.1,21.6,6.0,-2.9,-1.1
CCOC(=O)N1CCN(C(=O)CN2C(=O)COc3ccc(C(C)(C)C)cc32)CC1,0.5,3.0,-18.1,8.2,1.8,0.9
CC(=O)Nc1ccccc1OCC(=O)c1cc(C)n(Cc2cccs2)c1C,0.0,110.2*,47.2*,4.6,-1.0,-1.5
O=C(c1ccco1)N1CCN(c2ccc(Cl)c(Cl)c2)CC1,0.7,37.4,-2.3,8.9,1.4,-1.6
Cc1nc(C)n(C(C)CC(=O)O)n1 (stereo not given),-2.3,x,11.7,9.6,-4.3,x
c1ccc2c(c1)nc(N1CCOCC1)c1c3ccccc3[nH]c21,-1.1,-13.2,0.2,1.7,1.5,-0.7
COc1cccc(NC(=O)CSc2ncnc3c2oc2ccccc23)c1,-1.0,-4.8,6.0,31.2*,2.3,-1.7
NC(=O)C1CCN(C(=O)CN2C(=O)c3ccccc3S2(=O)=O)CC1,0.4,-13.0,-13.7,-9.1,-1.7,-0.4
CCOC(=O)C1=C(C)NC(=O)NC1c1ccc(OCC(=O)Nc2ccccc2)c(OC)c1 (stereo not given),88.9*,16.1,13.9,-0.9,0.8,-1.0
